In ChEMBL document CHEMBL1938334, “Quinoline tricyclic derivatives. Design, synthesis and evaluation of the antiviral activity of three new classes of RNA-dependent RNA polymerase inhibitors” (Bioorg Med Chem, 2011):
pEC50, pIC50: −log10 of the molar value.

Assays:
Coxsackievirus B5 = test: Antiviral activity against Human coxsackievirus B5 Ohio-1 infected in african green monkey Vero 76 cells assessed as reduction of virus-induced plaque formation after 3 days using crystal violet staining; format: functional, organism-based; settings: Enterovirus B, Ohio-1, Vero, 72 h
CCRF-SB = test: Cytotoxicity against human CCRF-SB cells after 96 hrs by MTT assay; format: functional
Method in brief: (§1)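 Cells were seeded at 1×10^5 cells/mL: leukaemia/lymphoma lines in RPMI-1640, solid tumour and fibroblast lines in specific media, all with 10% FCS. Serial compound dilutions were applied for 96 h at 37 °C, 5% CO2, under conditions allowing controls at least three rounds of multiplication. Viability was read by MTT. CC50 by linear regression. Mean of three determinations.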

DU-145 = test: Cytotoxicity against human DU145 cells after 96 hrs by MTT assay; format: functional; settings: DU-145, 96 h; method in brief: as §1
Hepatitis C virus = test: Antiviral activity against HCV1b infected in human GS4.1 cells assessed as inhibition of virus-induced cytopathogenicity by measuring viral NS4A protein level after 72 hrs by ELISA; format: functional, organism-based, Hepacivirus hominis; settings: genotype 1b
Method in brief: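 GS4.1 cells are Huh-7 cells carrying a genotype 1b subgenomic replicon, kept in 0.5 mg/mL G418. They were seeded at 7.5×10^3 cells/well with two-fold serial dilutions of compound (top 75 μM) and incubated 72 h at 37 °C. Huh-7 cells without the replicon served as negative control. NS4A was measured by cell ELISA with anti-NS4A mAb A-236, peroxidase and o-phenylenediamine, A492. EC50 came from four-parameter sigmoidal fit.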

[1] = system: Human immunodeficiency virus 1; test: Antiviral activity against HIV1 3B infected in human MT4 cells assessed as inhibition of virus-induced cytopathogenicity after 4 days by MTT assay; format: functional, organism-based; settings: Human immunodeficiency virus 1, 3B, MT4, 96 h
Method in brief: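 MT-4 cells (1×10^4 per well) were infected with HIV-1 IIIB at 100 CCID50, m.o.i. 0.01, together with serial compound dilutions. Viability was read by MTT after 4 days at 37 °C. EC50 was taken by linear regression versus untreated controls. Mean of three determinations.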

Reovirus sp. = test: Antiviral activity against Reovirus type-1 3651 infected in hamster BHK21 cells assessed as inhibition of virus-induced cytopathogenicity after 3 to 4 days by MTT assay; format: functional, organism-based; settings: Reovirus sp., 3651, BHK-21
Method in brief: (§2)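 Host cells were seeded in 96-well plates at 3×10^4 cells/well (MDBK) or 5×10^4 cells/well (BHK-21) and grown to confluent monolayers overnight. They were infected at m.o.i. 0.01 in maintenance MEM with 0.5% inactivated FBS. Serial compound dilutions were added after 1 h. Viability was read by MTT after 3–4 days at 37 °C. EC50 was taken by linear regression against untreated controls. Mean of three determinations.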

Human orthopneumovirus = test: Antiviral activity against Human respiratory syncytial virus A2 infected in african green monkey Vero 76 cells assessed as reduction of virus-induced plaque formation after 5 days using crystal violet staining; format: functional, organism-based; settings: 120 h
[2] = Cytotoxicity against human MT4 cells after 96 hrs by MTT assay; format: cell-based
Method in brief: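 Exponentially growing MT-4 cells seeded at 1×10^5 cells/mL in RPMI-1640 with 10% FBS, penicillin and streptomycin. Incubated with serial compound dilutions at 37 °C, 5% CO2 for 96 h; viability by MTT. CC50 by linear regression relative to untreated controls; mean of three independent determinations.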

Yellow fever virus = test: Antiviral activity against Yellow fever virus 17D Stamaril Pasteur J07B01 infected in hamster BHK21 cells assessed as inhibition of virus-induced cytopathogenicity after 3 to 4 days by MTT assay; format: functional, cell-based; settings: Stamaril Pasteur J07B01, BHK-21; method in brief: as §2
CCRF-CEM = test: Cytotoxicity against human CCRF-CEM cells after 96 hrs by MTT assay; format: functional; method in brief: as §1
SK-MES-1 = test: Cytotoxicity against human SKMES1 cells after 96 hrs by MTT assay; format: functional; settings: SK-MES-1, 96 h; method in brief: as §1
Human alphaherpesvirus 1 = test: Antiviral activity against Human herpesvirus 1 strain KOS infected in african green monkey Vero 76 cells assessed as reduction of virus-induced plaque formation after 3 days using crystal violet staining; format: functional, organism-based; settings: Human alphaherpesvirus 1, KOS, 72 h
[3] = Cytotoxicity against BHK21 cells after 48 to 96 hrs by MTT assay; format: cell-based, Mesocricetus auratus, BHK-21; settings: hamster
Method in brief: (§3)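 MDBK seeded at 6×10^5 and BHK at 1×10^6 cells/mL in MEM-Earle's with L-glutamine, 1 mM pyruvate, kanamycin, plus 10% horse serum (MDBK) or 10% FBS (BHK). Cells were grown at 37 °C, 5% CO2 with serial compound dilutions (DMSO stocks diluted in medium). Viability by MTT after 48–96 h. CC50 was taken by linear regression versus untreated controls; three independent determinations.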

[4] = Selectivity index, ratio of EC50 for Bovine viral diarrhea virus 1-NADL to CC50 for MDBK cells
Method in brief: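 CC50 was measured in mock-infected MDBK cells seeded at 6×10^5 cells/mL in MEM-E with 10% horse serum and treated with serial compound dilutions for 48–96 h; viability by MTT. EC50 came from BVDV NADL CPE protection in MDBK cells at m.o.i. 0.01, 3–4 days, MTT. Both were obtained by linear regression.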

[5] = Inhibition of Bovine viral diarrhea virus 1-NADL recombinant NS5B Cdelta 21 RNA dependent RNA polymerase expressed in Escherichia coli (DE3) using GTP as substrate preincubated for 30 mins before substrate addition measured after 120 mins by fluorescence assay
[6] = Cytotoxicity against MDBK cells after 48 to 96 hrs by MTT assay; format: cell-based, Bos taurus; settings: cattle; method in brief: as §3
SK-MEL-28 = test: Cytotoxicity against human SK-MEL-28 cells after 96 hrs by MTT assay; format: functional; settings: SK-MEL-28, 96 h; method in brief: as §1
[7] = Cytotoxicity against african green monkey Vero 76 cells after 48 to 96 hrs by crystal violet staining; format: cell-based; settings: chlorocebus sabaeus
Method in brief: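 Vero-76 cells were seeded at 4×10^5 cells/mL in D-MEM with L-glutamine, kanamycin and 10% FBS, then exposed to serial compound dilutions at 37 °C, 5% CO2 for 48–96 h. Viability was read by crystal violet staining. 50% cytotoxic concentration by linear regression relative to untreated controls; mean of three independent determinations.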

[8] = Inhibition of HCV1b BK 6xHis-tagged recombinant NS5B Cdelta 21 RNA dependent RNA polymerase expressed in Escherichia coli (DE3) using GTP as substrate preincubated for 30 mins before substrate addition measured after 120 mins by fluorescence assay; parameters: species or system Hepatitis C virus (isolate BK)
Method in brief: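 His-tagged NS5B (BVDV C-terminal Δ24; HCV1b Δ21) from E. coli Rosetta 2(DE3)pLysS, Ni-NTA purified, 500–600 ng per 20 μL. The template was poly(rC) 10 μg/mL and the primer oligo(rG)12 0.1 μg/mL, with GTP 80 μM. Buffer: 20 mM Tris pH 7.0, 0.5 mM MnCl2 or 5 mM MgCl2, 5% DMSO. Enzyme/drug 30 min at RT, then GTP added; 120 min at 37 °C (BVDV) or 25 °C (HCV). Read-out was dsRNA dye fluorescence (ex 480/em 520). IC50 from dose–response fits.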

[9] = Cytotoxicity against human MRC5 cells after 96 hrs by MTT assay; format: cell-based; method in brief: as §1
WIL2-NS = test: Cytotoxicity against human WIL2-NS cells after 96 hrs by MTT assay; format: functional; method in brief: as §1

SMILES: O=[N+]([O-])c1ccc(-c2nc3cc4cccnc4c(Cl)c3[nH]2)cc1
- pEC50 (Coxsackievirus B5): < 4.00
- CC50 (CCRF-SB): > 100 µM
- CC50 (DU-145): > 100 µM
- pEC50 (Hepatitis C virus): 5.51
- pEC50 [1]: < 4.00
- pEC50 (Reovirus sp.): < 4.00
- pEC50 (Human orthopneumovirus): < 4.00
- CC50 at 96 h [2]: > 100 µM
- pEC50 (Yellow fever virus): < 4.00
- CC50 (CCRF-CEM): 49 µM
- CC50 (SK-MES-1): > 100 µM
- pEC50 (Human alphaherpesvirus 1): 4.36
- CC50 [3]: > 100 µM
- Selectivity Index [4]: >100
- pIC50 [5]: 7.22
- CC50 [6]: > 100 µM
- CC50 (SK-MEL-28): > 100 µM
- CC50 [7]: > 100 µM
- pIC50 [8]: 5.10
- CC50 at 96 h [9]: > 100 µM
- CC50 (WIL2-NS): > 100 µM
